Here are results for one compound from ChEMBL document CHEMBL4428067, “Drug Discovery against Psoriasis: Identification of a New Potent FMS-like Tyrosine Kinase 3 (FLT3) Inhibitor, 1-(4-((1H-Pyrazolo[3,4-d]pyrimidin-4-yl)oxy)-3-fluorophenyl)-3-(5-(tert-butyl)isoxazol-3-yl)urea, That Showed Potent Activity in a Psoriatic Animal Model” (J Med Chem, 2016).

Assay [1] addresses T1, Receptor-type tyrosine-protein kinase FLT3 (Mus musculus) (UniProt Q00342).
T1 sequence (whole entry): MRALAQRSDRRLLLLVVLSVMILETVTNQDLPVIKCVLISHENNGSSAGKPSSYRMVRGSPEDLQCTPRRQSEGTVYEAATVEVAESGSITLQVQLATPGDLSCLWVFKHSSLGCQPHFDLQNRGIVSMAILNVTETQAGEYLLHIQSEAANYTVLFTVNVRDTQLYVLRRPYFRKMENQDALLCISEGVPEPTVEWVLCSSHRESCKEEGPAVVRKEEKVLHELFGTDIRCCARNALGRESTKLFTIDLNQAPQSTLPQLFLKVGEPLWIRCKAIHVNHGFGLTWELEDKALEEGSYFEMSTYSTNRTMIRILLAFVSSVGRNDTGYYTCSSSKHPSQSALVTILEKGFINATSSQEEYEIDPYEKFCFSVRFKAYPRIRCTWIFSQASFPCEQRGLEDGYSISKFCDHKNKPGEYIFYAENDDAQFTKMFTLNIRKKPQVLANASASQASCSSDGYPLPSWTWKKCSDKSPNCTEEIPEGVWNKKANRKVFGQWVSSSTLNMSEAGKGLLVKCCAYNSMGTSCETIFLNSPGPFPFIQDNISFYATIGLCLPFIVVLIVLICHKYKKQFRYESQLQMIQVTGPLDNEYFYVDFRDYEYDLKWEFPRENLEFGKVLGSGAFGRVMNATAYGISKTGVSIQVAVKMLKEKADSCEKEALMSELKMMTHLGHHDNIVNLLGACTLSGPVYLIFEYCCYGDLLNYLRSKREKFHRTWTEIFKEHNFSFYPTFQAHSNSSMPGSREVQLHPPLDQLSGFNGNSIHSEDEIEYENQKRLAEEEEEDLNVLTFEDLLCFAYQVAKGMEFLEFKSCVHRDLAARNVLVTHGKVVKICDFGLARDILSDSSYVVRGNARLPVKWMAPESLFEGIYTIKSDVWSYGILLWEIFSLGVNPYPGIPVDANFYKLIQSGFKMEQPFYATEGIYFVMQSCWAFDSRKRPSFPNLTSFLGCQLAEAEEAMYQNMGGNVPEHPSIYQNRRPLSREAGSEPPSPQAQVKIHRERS
Kind of assay: Inhibition of FLT3 in Balb/c mouse BMDCs assessed as suppression of FLT3L-induced mDC formation measured as upper right quadrant cells level treated on day 9 post 9 days of FLT3L-stimulation measured after 24 hrs by CD11c PerCP and I-A/I-E (MHC class II) FITC staining based flow cytometric analysis (reference value: 21%). Further details: scale not given: the % may be the effect or the level left. In short, it runs like this: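 BALB/c bone marrow cells were cultured at 1×10^6/ml with FLT3L in supplemented RPMI-1640 for 9 days. Compound in DMSO or 0.1% DMSO was added on day 9 for 24 h. Cells were stained for 30 min with CD11c PerCP plus B220 FITC (pDC: CD11c+ B220+) or MHC II FITC (mDC: CD11c+ MHC II+), then analysed by flow cytometry. Three independent experiments.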

A further assay has as its system BMDC. Nature of the assay: Decrease in IFN-gamma level in Balb/c mouse BMDCs at 10 nM treated on day 9 post 9 days of FLT3L-stimulation measured after 12 hrs by ELISA. It is filed as functional, cell-based. Summed up:
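BALB/c bone marrow cells were plated at 1×10^6/ml in RPMI-1640 with 10% FCS, 10^-4 M 2-ME, pyruvate, antibiotics and FLT3L for 9 days. On day 9, compound in DMSO or 0.1% DMSO was added. After 12 h, supernatant IFN-γ and IL-23 were measured by ELISA. Three independent experiments.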

The species named for assay [2] is Mus musculus. Kind of assay: Antipsoriatic activity in K14-VEGF transgenic mouse model of psoriasis assessed as improvement of psoriatic symptoms at 0.05% applied tropically over lesion for continuous 21 days by macroscopic analysis relative to vehicle control. It is filed as functional, organism-based. In short, it runs like this:
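Homozygous K14-VEGF mice, 3–4 months old, with moderate to serious psoriasis. Lesions smeared with cream with or without 0.05% compound for 3 weeks, then observed untreated for another 15 days. Head and neck photographed on days 0, 21 and 36 for macroscopic assessment.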

Assay [3] is filed under the species Mus musculus. Nature of the assay: Antipsoriatic activity in K14-VEGF transgenic mouse model of psoriasis assessed alleviation in lack of granular layer at 0.05% applied tropically over lesion for continuous 29 days by H and E staining method relative to vehicle control. Type of assay: functional, organism-based. Summed up:
(§1)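 Homozygous K14-VEGF mice, 3–4 months old, with moderate to serious psoriasis; n=3 per group. Cream with 0.05% compound or vehicle cream smeared on lesions. Head and neck tissue sections taken after 29 days of treatment and HE-stained. Baker pathological score from 5 random fields, given as mean and SD. Epidermal thickness from 8 random fields, given as mean ± SEM.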

Assay [4] is filed under the species Mus musculus. Kind of assay: Antipsoriatic activity in K14-VEGF transgenic mouse model of psoriasis assessed as reduction in infiltrated lymphocytes at 0.05% applied tropically over lesion for continuous 29 days by H and E staining method relative to vehicle control. Type of assay: functional, organism-based. In short, it runs like this:
as §1

Assay [5] is filed under the species Mus musculus. Kind of assay: Antipsoriatic activity in K14-VEGF transgenic mouse model of psoriasis assessed as decrease in DC cells expressing FLT3 and CD11c in psoriatic lesion at 0.05% applied tropically over lesion for continuous 29 days by flow cytometric analysis relative to control. It is filed as functional.
The species named for assay [6] is Mus musculus. Nature of the assay: Antipsoriatic activity in K14-VEGF transgenic mouse model of psoriasis assessed as decrease in CD31 expression in psoriatic lesion at 0.05% applied tropically over lesion for continuous 29 days by immunohistochemical analysis relative to vehicle control. Type of assay: functional. Set-up: scale not given: the % may be the effect or the level left. In short, it runs like this: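 K14-VEGF mice were treated topically with 0.05% cream or vehicle for 29 days, n=3 per group. Ear skin was paraffin-embedded, cut into 4-µm sections and immunostained. Staining was quantified in 5 random fields, reported as mean ± SD.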

The species named for assay [7] is Mus musculus. Nature of the assay: Downregulation of IFN-gamma expression in K14-VEGF transgenic mouse model of psoriasis at 0.05% applied tropically over lesion for 29 days by ELISA. Type of assay: functional, organism-based. Summed up:
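K14-VEGF mice were treated for 29 days with 0.05% cream or vehicle, n=3 each. At termination, blood was held at 4 °C for 12 h and then centrifuged. Plasma IFN-γ and IL-17 were measured by ELISA, mean ± SD.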
(In general: ELISA stands for enzyme-linked immunosorbent assay.)

Assay [8] is filed under the species Mus musculus. Kind of assay: Antipsoriatic activity in K14-VEGF transgenic mouse model of psoriasis assessed as reduction in Baker scores at 0.05% applied tropically over lesion for continuous 29 days by H and E staining method relative to vehicle control. It is filed as functional, organism-based. Summed up:
as §1

The species entered for assay [9] is Mus musculus. Nature of the assay: Antipsoriatic activity in K14-VEGF transgenic mouse model of psoriasis assessed as lower left quadrant FLT3+/CD11c+/B220+ pDC cells in psoriatic plaque lesion at 0.05% applied tropically over lesion for continuous 29 days by flow cytometric analysis (reference value: 63.7%). In general terms: In flow cytometry, cells or beads pass a laser one at a time.

Active and inactive are the calls of the source. The calls are words filed in the database; no cut-off is given here.

In the case of `CC(C)(C)c1cc(NC(=O)Nc2ccc(Oc3ncnc4[nH]ncc34)c(F)c2)no1`, the Activity in assay [1] is 16.7%; in the assay filed under Mus musculus [6], 94%; in the assay listed under Mus musculus [9], 89.9%. For the same compound, in the assay on BMDC, the inhibition result is “Active”. The outcome in the assay listed under Mus musculus [2], in the assay listed under Mus musculus [3], in the assay filed under Mus musculus [4], in the assay listed under Mus musculus [7] and in the assay filed under Mus musculus [8] was Active. Further, the “inhibition (INH)” value in the assay listed under Mus musculus [5] is on record as 69.6%.
